Measured values from ChEMBL document CHEMBL3085659, “Synthesis, antiproliferative and apoptosis-inducing activity of thiazolo[5,4-d]pyrimidines” (Eur J Med Chem, 2013).
Blank lines part the entries; values can stand above or below the compound they belong to. Calls of active or inactive are those of the source. The rule behind the calls is not given here.

Columns and labels:
[1] = system: PC-3; test: Antiproliferative activity against human PC3 cells assessed as growth inhibition at 10 uM after 48 hrs by SRB assay; format: functional; conditions: PC-3, 48 h, read-out: GI
[2] = Antiproliferative activity against human MIAPaCa2 cells assessed as growth inhibition at 10 uM after 48 hrs by SRB assay; format: functional; conditions: MIA PaCa-2, 48 h, read-out: GI
[3] = Antiproliferative activity against human NCI-H322 cells assessed as growth inhibition at 10 uM after 48 hrs by SRB assay; format: functional; conditions: NCI-H322, 48 h, read-out: GI
[4] = system: A-431; test: Antiproliferative activity against human A431 cells assessed as growth inhibition at 10 uM after 48 hrs by SRB assay; format: functional; conditions: A-431, 48 h, read-out: GI
[5] = system: T98G; test: Antiproliferative activity against human T98G cells assessed as growth inhibition at 10 uM after 48 hrs by SRB assay; format: functional; conditions: read-out: GI
[6] = system: HL-60; test: Antiproliferative activity against human HL60 cells assessed as growth inhibition at 10 uM after 48 hrs by SRB assay; format: functional; conditions: HL-60, 48 h, read-out: GI
[7] = system: A549; test: Antiproliferative activity against human A549 cells assessed as growth inhibition at 10 uM after 48 hrs by SRB assay; format: functional; conditions: A549, 48 h, read-out: GI
[8] = system: T47D; test: Antiproliferative activity against human T47D cells assessed as growth inhibition at 10 uM after 48 hrs by SRB assay; format: functional; conditions: read-out: GI
[9] = system: HL-60; test: Induction of apoptosis in human HL60 cells assessed as morphological changes at 5 to 30 uM after 24 hrs using DAPI staining by fluorescence microscopic analysis; format: functional, cell-based
How it was run: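 HL-60 treated 24 h at indicated concentrations, then methanol-fixed, DAPI-stained and examined by fluorescence microscopy for cellular and nuclear apoptotic morphology, following the A549 protocol.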

[10] = Antiproliferative activity against human MIAPaCa2 cells after 48 hrs by SRB assay; format: functional, cell-based; conditions: MIA PaCa-2, 48 h
[11] = system: HL-60; test: Cell cycle arrest in human HL60 cells assessed as accumulation at G1 phase at 5 uM after 24 hrs using propidium iodide staining by flow cytometry (reference value: 40%); format: functional
[12] = system: PC-3; test: Antiproliferative activity against human PC3 cells after 48 hrs by SRB assay; format: functional, cell-based; conditions: PC-3, 48 h
[13] = system: HL-60; test: Cell cycle arrest in human HL60 cells assessed as accumulation at S phase at 5 uM after 24 hrs using propidium iodide staining by flow cytometry (reference value: 50%); format: functional
[14] = system: HL-60; test: Induction of apoptosis in human HL60 cells assessed as loss of mitochondrial potential at 30 uM after 24 hrs using rhodamine-123 staining by flow cytometric analysis (reference value: 2%); format: functional
[15] = system: HL-60; test: Cell cycle arrest in human HL60 cells assessed as accumulation at S phase at 20 uM after 24 hrs using propidium iodide staining by flow cytometry (reference value: 50%); format: functional
[16] = system: HL-60; test: Cell cycle arrest in human HL60 cells assessed as accumulation at S phase at 30 uM after 24 hrs using propidium iodide staining by flow cytometry (reference value: 50%); format: functional
[17] = system: HL-60; test: Cell cycle arrest in human HL60 cells assessed as accumulation at G2 phase at 5 uM after 24 hrs using propidium iodide staining by flow cytometry (reference value: 10%); format: functional
[18] = system: HL-60; test: Antiproliferative activity against human HL60 cells after 48 hrs by SRB assay; format: functional, cell-based; conditions: HL-60, 48 h
[19] = system: HL-60; test: Induction of apoptosis in human HL60 cells assessed as loss of mitochondrial potential at 5 uM after 24 hrs using rhodamine-123 staining by flow cytometric analysis (reference value: 2%); format: functional
[20] = system: HL-60; test: Induction of apoptosis in human HL60 cells at 20 uM after 24 hrs using propidium iodide staining by flow cytometry (reference value: 5%); format: functional
[21] = system: HL-60; test: Induction of apoptosis in human HL60 cells assessed as reduction of procaspase-3 expression after 24 hrs by Western blot analysis; format: functional, cell-based
How it was run: (§1)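 Cells treated 24 h (HL-60 at 5, 20, 30 µM; A549 at 1, 3, 10 µM); RIPA lysates, 70 µg protein resolved by SDS-PAGE, transferred to PVDF, blocked in 5% milk, probed for PARP-1 and procaspase-3 with HRP secondaries, ECL detection.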

[22] = system: HL-60; test: Cell cycle arrest in human HL60 cells assessed as accumulation at G2 phase at 30 uM after 24 hrs using propidium iodide staining by flow cytometry (reference value: 10%); format: functional
[23] = system: HL-60; test: Cell cycle arrest in human HL60 cells assessed as accumulation at G2 phase at 20 uM after 24 hrs using propidium iodide staining by flow cytometry (reference value: 10%); format: functional
[24] = system: HL-60; test: Induction of apoptosis in human HL60 cells at 5 uM after 24 hrs using propidium iodide staining by flow cytometry (reference value: 5%); format: functional
[25] = system: T47D; test: Antiproliferative activity against human T47D cells after 48 hrs by SRB assay; format: functional, cell-based
[26] = system: A549; test: Antiproliferative activity against human A549 cells after 48 hrs by SRB assay; format: functional, cell-based; conditions: A549, 48 h
[27] = system: HL-60; test: Induction of apoptosis in human HL60 cells assessed as loss of mitochondrial potential at 20 uM after 24 hrs using rhodamine-123 staining by flow cytometric analysis (reference value: 2%); format: functional
[28] = system: HL-60; test: Cell cycle arrest in human HL60 cells assessed as accumulation at G1 phase at 20 uM after 24 hrs using propidium iodide staining by flow cytometry (reference value: 40%); format: functional
[29] = system: HL-60; test: Induction of apoptosis in human HL60 cells at 30 uM after 24 hrs using propidium iodide staining by flow cytometry (reference value: 5%); format: functional
[30] = system: HL-60; test: Cell cycle arrest in human HL60 cells assessed as accumulation at G1 phase at 30 uM after 24 hrs using propidium iodide staining by flow cytometry (reference value: 40%); format: functional
[31] = system: HL-60; test: Induction of apoptosis in human HL60 cells assessed as cleavage of PARP1 after 24 hrs by Western blot analysis; format: functional, cell-based; how it was run: as §1

Compound: CN(C)c1ncnc2sc(Nc3ccccc3)nc12
inhibition of growth at 10 µM [1]: 36% | inhibition of growth at 10 µM [2]: 9% | inhibition of growth at 10 µM [3]: 18% | inhibition of growth at 10 µM [4]: 10% | inhibition of growth at 10 µM [5]: 45% | inhibition of growth at 10 µM [6]: 28% | inhibition of growth at 10 µM [7]: 28% | inhibition of growth at 10 µM [8]: 31%

Compound: Clc1ccc(Nc2nc3c(N4CCCC4)ncnc3s2)cc1
inhibition of growth at 10 µM [1]: 31% | inhibition of growth at 10 µM [2]: 37% | inhibition of growth at 10 µM [3]: 27% | inhibition of growth at 10 µM [4]: 17% | inhibition of growth at 10 µM [5]: 6% | inhibition of growth at 10 µM [6]: 41% | inhibition of growth at 10 µM [7]: 26% | inhibition of growth at 10 µM [8]: 38%

Compound: Clc1ncnc2sc(Nc3ccccc3)nc12
inhibition of growth at 10 µM [1]: 20% | inhibition of growth at 10 µM [2]: 4% | inhibition of growth at 10 µM [3]: 0% | inhibition of growth at 10 µM [4]: 1% | inhibition of growth at 10 µM [5]: 1% | inhibition of growth at 10 µM [6]: 21% | inhibition of growth at 10 µM [7]: 3% | inhibition of growth at 10 µM [8]: 22%

Compound: CN1CCN(c2ncnc3sc(Nc4ccccc4)nc23)CC1
inhibition of growth at 10 µM [1]: 29% | inhibition of growth at 10 µM [2]: 10% | inhibition of growth at 10 µM [3]: 39% | inhibition of growth at 10 µM [4]: 19% | inhibition of growth at 10 µM [5]: 36% | inhibition of growth at 10 µM [6]: 12% | inhibition of growth at 10 µM [7]: 19% | inhibition of growth at 10 µM [8]: 13%

Compound: Clc1ccc(Nc2nc3c(N4CCCCC4)ncnc3s2)cc1
inhibition of growth at 10 µM [1]: 2% | inhibition of growth at 10 µM [2]: 1% | inhibition of growth at 10 µM [3]: 63% | inhibition of growth at 10 µM [4]: 22% | inhibition of growth at 10 µM [5]: 45% | inhibition of growth at 10 µM [6]: 21% | inhibition of growth at 10 µM [7]: 57% | inhibition of growth at 10 µM [8]: 8%

IC50 [12]: 17 µM | IC50 [18]: 8 µM | IC50 [25]: 59 µM | IC50 [26]: 13 µM
Compound: c1ccc(Nc2nc3c(N4CCOCC4)ncnc3s2)cc1
Activity [9]: Active | inhibition of growth at 10 µM [1]: 45% | inhibition of growth at 10 µM [2]: 12% | IC50 [10]: 54 µM | inhibition of growth at 10 µM [3]: 7% | inhibition of growth at 10 µM [4]: 4% | Activity [11]: 43% | Activity [13]: 45% | Activity [14]: 26% | Activity [15]: 42% | Activity [16]: 54% | Activity [17]: 12% | Activity [19]: 9% | Activity [20]: 12% | Activity [21]: Dose-dependent effect | Activity [22]: 5% | inhibition of growth at 10 µM [5]: 26% | Activity [23]: 7% | inhibition of growth at 10 µM [6]: 59% | inhibition of growth at 10 µM [7]: 38% | Activity [24]: 9% | inhibition of growth at 10 µM [8]: 12% | Activity [27]: 16% | Activity [28]: 51% | Activity [29]: 24% | Activity [30]: 41% | Activity [31]: Dose-dependent effect

Compound: Clc1ccc(Nc2nc3c(N4CCOCC4)ncnc3s2)cc1
inhibition of growth at 10 µM [1]: 39% | inhibition of growth at 10 µM [2]: 21% | inhibition of growth at 10 µM [3]: 42% | inhibition of growth at 10 µM [4]: 0% | inhibition of growth at 10 µM [5]: 22% | inhibition of growth at 10 µM [6]: 33% | inhibition of growth at 10 µM [7]: 24% | inhibition of growth at 10 µM [8]: 40%

Compound: Clc1ccc(Nc2nc3c(Cl)ncnc3s2)cc1
inhibition of growth at 10 µM [1]: 18% | inhibition of growth at 10 µM [2]: 10% | inhibition of growth at 10 µM [3]: 47% | inhibition of growth at 10 µM [4]: 0% | inhibition of growth at 10 µM [5]: 0% | inhibition of growth at 10 µM [6]: 18% | inhibition of growth at 10 µM [7]: 46% | inhibition of growth at 10 µM [8]: 9%

Compound: c1ccc(Nc2nc3c(N4CCCCC4)ncnc3s2)cc1
inhibition of growth at 10 µM [1]: 2% | inhibition of growth at 10 µM [2]: 17% | inhibition of growth at 10 µM [3]: 41% | inhibition of growth at 10 µM [4]: 22% | inhibition of growth at 10 µM [5]: 42% | inhibition of growth at 10 µM [6]: 22% | inhibition of growth at 10 µM [7]: 54% | inhibition of growth at 10 µM [8]: 31%
